Screening data deposited in PubChem by several laboratories.
This excerpt belongs to a sample that is enriched for hits.
Dynein cargo inh = dynein cargo transport inhibition; AID 1381; 3617.4 mouse cells, GR-EGFP nuclear translocation imaging; test concentration mostly 20 µM; stimulated with dexamethasone, 1 µM; hits give low values; 220,000 tested, 0.47% active; z-score, hits read low;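 active = plate z-score of nuclear minus cytoplasmic receptor signal below a set negative limit, without overly bright fluorescence or cell loss, cut at about -3.5 in these data, passing the limit was not always enough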;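 also: z-score of nuclear minus cytoplasmic ring GR-EGFP intensity difference per well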
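Buffer or medium: tet-free, stripped-serum medium; reagent: dexamethasone at 1.0 µM final, 30 min; incubation: 48 h induction, 1 h compound, 30 min dex at 37 °C; measured by: formaldehyde fixation, Hoechst nuclear stain, 10x automated fluorescence imaging; read-out: nuclear-to-cytoplasmic GR-EGFP distribution per well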
CHOP UPR activ = apoptotic UPR (CHOP) activation; CHO-CHOP luciferase reporter, luminescence; percent of tunicamycin response over DMSO baseline; AID 449763; 330,000 tested, 0.34% active; activation, % at 10 µM;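 active = at 10 µM dose, activation of 40% or more, normalized to positive control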;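 also: 100% = tunicamycin at 10 µg/mL and 0% = DMSO alone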
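assay system = CHO CHOP reporter cells | amount = 500 CHO-CHOP cells per well | buffer or medium = F12 with 10% FBS | incubation = 16-18 h cell attachment, then 6 h compound exposure, 37 °C | detection = luminescence read with Steady-Glo | read-out = percent activation relative to tunicamycin control | controls = tunicamycin high control, DMSO low control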
CHOP inh = blocks CHOP induction under ER stress. CHO-K1 CHOP-promoter luciferase, tunicamycin-induced, 15-18 h. inhibition, % at 10 µM. 220,000 tested, 3.8% active. AID 2732;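 active = compounds that reduced the stress-induced luciferase reporter signal by more than about 70% of percent inhibition, limit read from the data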;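 also: 0% = tunicamycin plus vehicle and 100% = wells without tunicamycin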
XBP1 UPR activ = activators of adaptive arm of unfolded protein response (XBP1); 330,000 tested, 0.33% active; activation, % at 20 µM; CHO-XBP1 luciferase reporter, IRE1-XBP1 UPR activation, luminescence; percent of tunicamycin response, DMSO as zero;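 active = versus positive control, 20 µM dose yields 30% or more activation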;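 also: 100% = tunicamycin at 10 µg/mL and 0% = DMSO only wells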
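Test system: CHO-XBP1 luciferase reporter cells | Buffer or medium: Serum-containing F12 medium, 10% FBS | Schedule: 6 h compound exposure at 37 °C, 5% CO2 | Detection: Steady-Glo luciferase glow luminescence, 10 min after reagent addition | Read-out basis: Activation, % of tunicamycin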
T cruzi inh = blocks replication of Trypanosoma cruzi. inhibition, % (concentration not given with the values). AID 1885. 300,000 tested, 1.4% active. T. cruzi beta-gal in NIH3T3, luminescence, 90 h;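 active = mean inhibition across valid replicates above about 55%, limit read from the data; inconclusive = mean below that limit but half or more replicates reach it; inactive = mean below it, under half of replicates reach it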;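 also: signal also drops with host cell toxicity which is not excluded here; 0% = plate median of DMSO wells and 100% = zero luminescence signal; higher percent means less beta-gal luminescence so fewer parasites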
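System: mouse NIH/3T3 fibroblasts infected with β-gal-expressing T. cruzi Tulahuen C4 / Input: NIH/3T3 cells, 5,000 per well / Buffer or medium: Low-serum DMEM with 2% FBS / Probe or stimulus: 5000 reporter trypomastigotes per well / Schedule: ≥90 h infection period, 3 h prior cell attachment / Measured by: GalScreen luminescence, 60 min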
Lmaj promast = Leishmania major promastigote growth inhibition; inhibition, % at 10 µM; 200,000 tested, 9% active; Leishmania major promastigotes, resazurin fluorescence viability; in the data active = inhibition above about 50%;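 also: promastigotes grown with compound for 44 hours at 28 °C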
Numbers without * were called inactive; ? = inconclusive; / = no result shown.

SMILES | Dynein cargo inh | CHOP UPR activ | CHOP inh | XBP1 UPR activ | T cruzi inh | Lmaj promast
O=C(N/N=C\c1ccc([N+](=O)[O-])s1)c1cncc(Br)c1 | -0.55 | 4 | 95* | -1 | 54 | 100*
N#Cc1c(-c2ccco2)cc(-c2cccnc2)nc1N | 0.098 | 2 | 0 | 0 | -27 | 18
OC[C@H]1O[C@@H](n2cnc3c(Nc4ccccc4)ncnc32)C(O)[C@H]1O (some centres not stated) | / | / | 3 | / | / | /
CCN(CC(=O)Nc1ccc2c(c1)OCCO2)C(=O)c1ccc(C)c(S(=O)(=O)N2CCOCC2)c1 | / | 1 | / | -2 | 0 | /
Cc1cc2nc(-c3ccc(SCC(=O)NC(C)C)nc3)[nH]c2cc1C | -0.2 | 5 | 0 | 1 | 5 | 49
Cc1ccc(-c2nn(-c3ccccc3)cc2C=O)o1 | -3 | 3 | -9 | 2 | -5 | 52*
Cc1ccc2c(c1)NC(=O)CC(c1ccccc1)=N2 | 1.4 | 3 | -13 | 0 | -11 | -1
CCOC(=O)c1c(NC(NC(=O)C(C)C)C(Cl)(Cl)Cl)sc2c1CCC2 (configuration not stated) | 0.19 | 3 | 53 | -1 | 16 | 86*
COc1cccc(NC(=S)Nc2cccnc2)c1 | -0.15 | -2 | 58 | 0 | -7 | 51*
CC(=O)Nc1nc(-c2ccc([N+](=O)[O-])cc2)cs1 | 0.28 | 11 | 8 | 0 | 4 | -8
CC(C)c1c(C(=O)N/N=C2\CCc3ccccc32)nnn1-c1nonc1N | / | 1 | / | 1 | -1 | /
CCc1ccc2nc3sc(C(=O)N4CCc5ccccc54)c(N)c3cc2c1 | -2.3 | 6 | 1 | 9 | -22 | -3
CCCCOc1ccc(NC(=S)Nc2cc(C)nc(SCCCC)n2)cc1 | -0.049 | 2 | 62 | 0 | 35 | -4
CC(=O)Nc1ccc(-c2csc(Nc3cc(C)ccn3)n2)cc1 | 1.3 | 4 | 9 | 7 | 23 | 60*
Cn1c(O)c(N=NC(=O)c2ccccc2O)c2ccccc21 | -0.078 | 2 | -20 | -3 | 3 | 3
COc1ccc(NCC(=O)Nc2ccc(Cl)cc2C)c(OC)c1 | 0.25 | -1 | 23 | 2 | 52 | 99*
CCn1c(SCc2ccccc2)nnc1-c1ccc(S(=O)(=O)N2CCCCC2)cc1 | 3.6 | -1 | 48 | -2 | 31 | 99*
O=C(Nc1cnn(Cc2ccc(Cl)c(Cl)c2)c1)c1nc2ncccn2n1 | 0.87 | 0 | 17 | -4 | 10 | 8
Cc1ccc(N=c2c([N+](=O)[O-])nn(-c3ccccc3)n2O)c(C)c1 | -1 | 4 | 16 | -2 | 53 | 56*
CCOC(=O)C1(Cc2ccccc2C(F)(F)F)CCN(C(C)CSC)CC1 (configuration not stated) | -0.017 | 2 | 56 | 1 | 36 | 76*
CCCN(CCC)CCCNc1ccc2nnc(-c3ccc(F)cc3)n2n1 | 2.6 | -1 | 15 | -1 | 19 | 59*
CC1(C)OC(=O)C=C[C@]2(C)[C@H]3CC[C@@]4(C)[C@H](c5ccoc5)OC(=O)[C@H]5O[C@]54[C@]3(C)C(=O)C[C@@H]12 | / | 0 | / | -1 | / | /
CC(C)(CO)CNC1CCCN(C2Cc3ccccc3C2)C1 (configuration not stated) | / | -1 | / | 1 | 66* | /
COc1ccc(CN2CCN(Cc3ccco3)CC2)cc1OC | / | -1 | / | -3 | 29 | /
CCOC(=O)c1c(C)[nH]c(C(=O)N/N=C\c2ccccc2O)c1C | -0.34 | / | 48 | / | -5 | 100*
SMILES | Dynein cargo inh | CHOP UPR activ | CHOP inh | XBP1 UPR activ | T cruzi inh | Lmaj promast
CN(C)c1ccc(P(=O)(Nc2ccccc2)N2CCOCC2)c(NC(=O)c2cccs2)c1 (configuration not stated) | -0.35 | 3 | -4 | -3 | 25 | 31
Cc1ccc(-c2nnn(CC(=O)N(c3ccccc3)C(C(=O)NC3CCCC3)c3ccco3)n2)o1 (configuration not stated) | 1.8 | 2 | 94* | 0 | 5 | -5
Fc1ccc(-n2cc(CNCCc3cccnc3)c(-c3ccccc3Cl)n2)cc1 | -0.91 | 0 | 31 | 0 | 13 | 57*
Cc1ccc(-n2cc(CN3CCC(O)(c4ccccn4)CC3)c(-c3ccc(F)cc3)n2)cc1 | -0.74 | 0 | 52 | 2 | 55* | 73*
CCn1cc(CNC(=O)c2cccc([N+](=O)[O-])c2)c(C)n1 | 0.088 | -1 | -16 | 2 | -6 | -2
CC(=O)NC(c1ccc(Cl)cc1Cl)c1ccc2cccnc2c1O (configuration not stated) | / | -1 | / | 2 | 62* | /
O=C(CSc1nc2c(cnn2-c2ccccc2)c(=O)[nH]1)N1CCOCC1 | -0.19 | 0 | -6 | 1 | -17 | -1
CCCn1c2c(c(=N)c3c1CCC3)CCCC2 | 1.1 | -2 | -21 | -1 | 53 | 100*
CCOc1ccc(-c2cccc(NC(=O)c3ccco3)c2)nn1 | / | 0 | / | -3 | -5 | /
CCN(c1ccccc1)S(=O)(=O)c1ccc(NCC2COc3ccccc3O2)nc1 (configuration not stated) | 0.41 | 2 | 85* | -1 | 17 | 11
CC1CCN(S(=O)(=O)c2csc(C(=O)Nc3ccccc3)c2)CC1 | 2.5 | -3 | 77* | -5 | -18 | 0
COC(=O)[C@@]1(Cc2ccc(F)cc2)[C@H]2c3cc(C(=O)N(C)C)n(C[C@H](O)CO)c3C[C@H]2CN1C(=O)c1ccccc1 | -0.038 | 0 | 7 | -2 | / | 0
O=C(Nc1cc(S(=O)(=O)N2CCCCC2)ccc1Cl)c1ccncc1 | / | 0 | / | -3 | / | /
CN1CCCC(CC2Oc3ccccc3Sc3ccccc32)C1 (configuration not stated) | -0.72 | 2 | -4 | 3 | 49 | 100*
COc1ccc(N2CCCC2)c(NC(=O)c2ccc([N+](=O)[O-])o2)c1 | / | 2 | / | -5 | 23 | /
CCc1ccc(N2C(=O)c3cc(N4CCOCC4)c([N+](=O)[O-])cc3C2=O)cc1 | -0.099 | 1 | 13 | -1 | -21 | -5
CCn1c([N+](=O)[O-])nc2c1c(=O)[nH]c(=O)n2C | -3.2 | / | 29 | / | 26 | 100*
CCOC(=O)c1nc(Nc2cc(C)cc(C)c2)c2ccccc2n1 | 2.3 | 2 | -15 | 3 | 56* | 52*
COc1ccc(-c2ccc(C(C)=O)cc2)cc1[C@H]1[C@H]2C=CC[C@@H](C)[C@@H]2C(=O)N1Cc1ccccc1 | -0.27 | 1 | 26 | 3 | 60* | /
